Measurements taken from ChEMBL document CHEMBL4004815, “(-)-Neocaryachine, an Antiproliferative Pavine Alkaloid from Cryptocarya laevigata, Induces DNA Double-Strand Breaks” (J Nat Prod, 2017).
The source made the active and inactive calls. No cut-off for these calls is given here.

How the values were obtained:
KBVIN [1] = experiment: Cell cycle arrest in human KBVIN cells assessed as accumulation at S phase at 20 uM after 24 to 48 hrs by propidium iodide staining-based flow cytometric method; format: functional
In short: (§1)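 KB-VIN cells were seeded 24 h before dosing, then exposed for 24 or 48 h, with 0.1% DMSO as the vehicle control. DNA content was stained with propidium iodide and cell-cycle distribution (sub-G1, S, G2/M) analysed by flow cytometry. Experiments were repeated at least three times.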

[2] = Antiproliferative activity against human KBVIN cells after 72 hrs by SRB assay; format: functional, cell-based
In short: (§2)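 Cells seeded at 4000−12 000 per well, density set by the line's doubling time. Compounds were added in DMSO, at most 0.1% v/v. After 72 h exposure, attached cells were fixed with 10% TCA, stained with 0.04% SRB, and the dye was solubilised in 10 mM Tris base. Absorbance read at 515 nm. IC50 is 50% reduction relative to untreated cells, averaged over at least three independent experiments in duplicate. KB-VIN was maintained in 100 nM VIN.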

Homo sapiens [3] = organism: Homo sapiens; experiment: Induction of DNA double strand breaks in human KBVIN cells assessed as increase in gamma-H2AX positive nuclei at 20 uM after 24 hrs by DAPI staining-based confocal fluorescence microscopic method; format: cell-based
In short: (§3)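 KB-VIN cells on chamber slides were dosed 24 h after seeding and treated for 24 h, with 0.1% DMSO as control. Cells were fixed in ice-cold 4% paraformaldehyde/PBS and permeabilised with 0.5% Triton X-100. Staining used mouse anti-α-tubulin with FITC secondary, rabbit anti-γ-H2AX with Alexa Fluor 546 secondary, and DAPI for nuclei. Stacked confocal images were examined.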

MCF7 = experiment: Antiproliferative activity against human MCF7 cells after 72 hrs by SRB assay; format: functional, cell-based; settings: MCF7, 72 h; in short: as §2
KBVIN [4] = experiment: Cell cycle arrest in human KBVIN cells assessed as increase in cell levels at sub G1 phase at 20 uM after 48 hrs by propidium iodide staining-based flow cytometric method; format: functional; in short: as §1
A549 = experiment: Antiproliferative activity against human A549 cells after 72 hrs by SRB assay; format: functional, cell-based; settings: A549, 72 h
In short: (§4)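 Cells seeded at 4000−12 000 per well, density set by the line's doubling time. Compounds were added in DMSO, at most 0.1% v/v. After 72 h exposure, attached cells were fixed with 10% TCA, stained with 0.04% SRB, and the dye was solubilised in 10 mM Tris base. KB-VIN was maintained in 100 nM VIN.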

MDA-MB-231 = experiment: Antiproliferative activity against human MDA-MB-231 cells after 72 hrs by SRB assay; format: functional, cell-based; settings: MDA-MB-231, 72 h; in short: as §4
Homo sapiens [5] = organism: Homo sapiens; experiment: Induction of morphological changes of microtubule in human KBVIN cells at 20 uM after 24 hrs by DAPI staining-based confocal fluorescence microscopic method; format: cell-based; in short: as §3
KB = experiment: Antiproliferative activity against human KB cells after 72 hrs by SRB assay; format: functional, cell-based; in short: as §4
Homo sapiens [6] = organism: Homo sapiens; experiment: Induction of morphological changes of microtubule in human KBVIN cells at 3 uM after 24 hrs by DAPI staining-based confocal fluorescence microscopic method; format: cell-based
In short: (§5)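 KB-VIN cells on chamber slides 24 h, then compound (0.3 and 3.0 µM) or 0.1% DMSO for 24 h. Fixed in ice-cold 4% paraformaldehyde/PBS, permeabilised with 0.5% Triton X-100. Stained with mouse anti-α-tubulin (FITC secondary), rabbit anti-γ-H2AX (Alexa Fluor 546 secondary) and DAPI. Imaged by confocal microscopy as stacked images.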

KBVIN [7] = experiment: Cell cycle arrest in human KBVIN cells assessed as accumulation at sub-G1 phase at 0.3 uM after 48 hrs by propidium iodide staining-based flow cytometric method; format: functional
In short: (§6)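 KB-VIN (P-gp-overexpressing MDR KB subline, maintained with 100 nM vincristine) seeded 24 h before treatment. Compound exposure 24 or 48 h, vehicle 0.1% DMSO; 5-FU and CA-4 (10 nM, 24 h) served as S and G2/M arrest controls. DNA content read by propidium iodide staining and flow cytometry. Experiments repeated at least three times.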

KBVIN [8] = experiment: Cell cycle arrest in human KBVIN cells assessed as accumulation at S phase at 3 to 10 uM after 24 to 48 hrs by propidium iodide staining-based flow cytometric method; format: functional; in short: as §6
Homo sapiens [9] = organism: Homo sapiens; experiment: Induction of DNA double strand breaks in human KBVIN cells assessed as increase in gamma-H2AX positive nuclei after 24 hrs by DAPI staining-based confocal fluorescence microscopic method; format: cell-based; in short: as §5
KBVIN [10] = experiment: Induction of apoptosis in human KBVIN cells assessed as nuclear fragmentation at 0.3 to 3 uM after 24 hrs by DAPI staining-based confocal fluorescence microscopic method; format: functional, cell-based; in short: as §5
KBVIN [11] = experiment: Cell cycle arrest in human KBVIN cells at 0.3 uM after 24 hrs by propidium iodide staining-based flow cytometric method; format: functional; in short: as §6

SMILES	Activity (KBVIN [1])	IC50 [2] [µM]	Activity (Homo sapiens [3])	IC50 (MCF7) [µM]	Activity (KBVIN [4])	IC50 (A549) [µM]	IC50 (MDA-MB-231) [µM]	Activity (Homo sapiens [5])	IC50 (KB) [µM]	Activity (Homo sapiens [6])	Activity (KBVIN [7])	Activity (KBVIN [8])	Activity (Homo sapiens [9])	Activity (KBVIN [10])	Activity (KBVIN [11])
CN1[C@H]2Cc3cc4c(cc3[C@@H]1Cc1cc3c(cc12)OCO3)OCO4 [ESCHOLTZINE]	inactive	19.8	inactive	26.6	Active	8.71	26.1	inactive	17	–	–	–	–	–	–
COc1ccc2c(c1O)[C@@H]1Cc3cc4c(cc3[C@H](C2)N1C)OCO4	–	0.241	–	0.413	–	0.064	0.264	–	0.228	Active	Active	Active	Dose-dependent effect	Active	inactive
CC(=O)O[C@H]1C(=O)[C@@]2(C)[C@H]([C@H](OC(=O)c3ccccc3)[C@]3(O)C[C@H](OC(=O)[C@H](O)[C@@H](NC(=O)c4ccccc4)c4ccccc4)C(C)=C1C3(C)C)[C@]1(OC(C)=O)CO[C@@H]1C[C@@H]2O [PACLITAXEL]	–	1.93	–	0.0104	–	–	–	–	–	–	–	–	–	–	–
COc1cc2c(cc1O)C[C@H]1c3cc4c(cc3C[C@@H]2N1C)OCO4	–	5.91	–	7.42	–	3.98	5.71	–	5.49	–	–	–	–	–	–
C[N+]1([O-])[C@H]2Cc3cc4c(cc3[C@@H]1Cc1cc3c(cc12)OCO3)OCO4 (some centres not stated)	–	> 40	–	> 40	–	29.3	41	–	35.5	–	–	–	–	–	–
COc1cc2c(cc1O)[C@@H]1Cc3cc(OC)c(OC)cc3[C@H](C2)N1C	–	> 40	–	> 40	–	> 40	> 40	–	> 40	–	–	–	–	–	–
